Results pooled from the literature.
Each line is one published result; the experiments were not run side by side.
Matrix: plasma

SMILES | system | conditions | Tmax
Cl.[2H]C([2H])([2H])CC(=O)c1cnc(NC(=O)C2CC2)cc1Nc1cccc(-c2ncn(C([2H])([2H])[2H])n2)c1OC | human | oral, 20 mg, multiple doses, once daily, fasted | 2.1 h
NS(=O)(=O)OC[C@@H]1C[C@@H](n2ccc3c(N[C@H]4CCc5ccccc54)ncnc32)C[C@@H]1O | human | intravenous, 20 mg/m², patients | 1.03 h
CN1CC[C@@H](c2c(O)cc(O)c3c(=O)cc(-c4ccc(C(F)(F)F)cc4Cl)oc23)[C@@H]1CO | human | oral, 50 mg, patients | 4.1 h
CNC(=O)n1ccc2cc(Oc3ccnc(NC(=O)c4ccc(C5CCN(CCO)CC5)cc4)c3)c(OCCOC)cc21 | human | oral, 35 mg, single dose, fasted, healthy volunteers | 3 h
CC(C)n1c(Nc2cccnc2)nc2cnc(Nc3ccc(N4CCN(C)CC4)cc3)nc21 | male human | oral, 150 mg, single dose, healthy volunteers | 1.5 h
Cc1ccc(C(=O)Nc2ccc(CN3CCN(C)CC3)c(C(F)(F)F)c2)cc1C#Cc1cnc2[nH]ncc2c1 | human | oral, 40 mg, healthy volunteers | 8 h
COc1ccc([C@@H](O)c2cc(-c3ncnc4cc(N5CCOCC5)ccc34)c(F)cc2Cl)nn1 | human | oral, 400 mg, single dose, patients | 1.08 h
Cn1cc(Nc2nc(N)nc(-c3cccc(-n4ccc5cc(C6CC6)cc(F)c5c4=O)c3CO)n2)cn1 | human | oral, 300 mg, single dose, fasted, healthy volunteers | 2 h
NC(=S)NN=Cc1ncccc1N | human | oral, 100 mg | 0.9 h
